Calls of active or inactive are those of the source. The rule behind the calls is not given here.
What was measured:
Rattus norvegicus [1] = test: Antihypertensive effect in spontaneously hypertensive rat (SHR), expressed as fall in blood pressure (BP) at 50 mg/kg dose given orally; assay type: functional; settings: route oral
How it was run: (§1)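 Male SHR, about 16 weeks old, with systolic pressure above 150 mmHg, held in restraint cages. Tail-cuff occlusion was raised to 250 mmHg and then lowered, after 1 h acclimation and at least 3 baseline readings. Dosing was by daily gavage in 3% cornstarch/5% PEG-400/Tween 80 for 2 or 4 days, with 4–6 rats per drug. Readings at 1, 2, 3 and 24 h; peak fall reported.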

Rattus norvegicus [2] = test: The compound was tested for antihypertensive effect in spontaneously hypertensive rat (SHR), expressed as fall in blood pressure (BP) at 25 mg/kg dose given orally; assay type: functional; settings: route oral; how it was run: as §1
Canis familiaris [3] = test: Antihypertensive activity in unanesthetized renal hypertensive dogs measured as mean Blood Pressure at 100 mg per kg dose after peroral administration on day 4 ((p<0.05); assay type: functional, Canis lupus familiaris; settings: route oral
How it was run: (§2)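 Renal hypertensive dogs, unanesthetized. Test compound given orally once daily as a solid in a gelatin capsule. Blood pressure was taken at 1.5, 3, 6 and 24 h after each daily dose. Activity is the maximum change in mean blood pressure or heart rate over each daily session. Values are mean ± SE, with significance marked at p < 0.05.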

Canis familiaris [4] = test: Antihypertensive activity in unanesthetized renal hypertensive dogs measured as mean Blood Pressure at 100 mg per kg dose after peroral administration on day1; assay type: functional, Canis lupus familiaris; parameters: unit not given beside the values; settings: route oral; how it was run: as §2
Canis familiaris [5] = test: Antihypertensive activity in unanesthetized renal hypertensive dogs measured as mean Blood Pressure at 100 mg per kg dose after peroral administration on day 3 (p<0.05); assay type: functional, Canis lupus familiaris; settings: route oral; how it was run: as §2
Canis familiaris [6] = test: Antihypertensive activity in unanesthetized renal hypertensive dogs measured as Heart Rate (HR) (beats/min) at 100 mg per kg dose after peroral administration on day1; assay type: functional, Canis lupus familiaris; settings: route oral; how it was run: as §2
Canis familiaris [7] = test: Antihypertensive activity in unanesthetized renal hypertensive dogs measured as mean Blood Pressure at 100 mg per kg dose after peroral administration on day 2 (p<0.05); assay type: functional, Canis lupus familiaris; settings: route oral; how it was run: as §2
Canis familiaris [8] = test: Antihypertensive activity in unanesthetized renal hypertensive dogs measured as Heart Rate (HR) (beats/min) at 100 mg per kg dose after peroral administration on day 2 (p<0.05); assay type: functional, Canis lupus familiaris; settings: route oral; how it was run: as §2
Canis familiaris [9] = test: Antihypertensive activity in unanesthetized renal hypertensive dogs measured as Heart Rate (HR) (beats/min) at 100 mg per kg dose after peroral administration on day 4; assay type: functional, Canis lupus familiaris; settings: route oral; how it was run: as §2
Canis familiaris [10] = test: Antihypertensive activity in unanesthetized renal hypertensive dogs measured as Heart Rate (HR) (beats/min) at 100 mg per kg dose after peroral administration on day 3; assay type: functional, Canis lupus familiaris; settings: route oral; how it was run: as §2
Rattus norvegicus [11] = test: The compound was tested for antihypertensive effect in spontaneously hypertensive rat (SHR), expressed as fall in blood pressure (BP) at 50 mg/kg dose given orally; (3/3 dead); assay type: functional
Rattus norvegicus [12] = test: The compound was tested for antihypertensive effect in spontaneously hypertensive rat (SHR), expressed as fall in blood pressure (BP) at 100 mg/kg dose given orally; Inactive; assay type: functional, organism-based; parameters: dose 100 mg/kg; how it was run: as §1
Canis familiaris [13] = test: Antihypertensive activity in unanesthetized renal hypertensive dogs measured as mean Blood Pressure at 100 mg per kg dose after peroral administration on day 2; assay type: functional, Canis lupus familiaris; settings: route oral; how it was run: as §2
Canis familiaris [14] = test: Antihypertensive activity in unanesthetized renal hypertensive dogs measured as Heart Rate (HR) (beats/min) at 100 mg per kg dose after peroral administration on day 2; assay type: functional, Canis lupus familiaris; settings: route oral; how it was run: as §2
Canis familiaris [15] = test: Antihypertensive activity in unanesthetized renal hypertensive dogs measured as mean Blood Pressure at 100 mg per kg dose after peroral administration on day 4 (p<0.05); assay type: functional, Canis lupus familiaris; settings: route oral; how it was run: as §2
Canis familiaris [16] = test: Antihypertensive activity in unanesthetized renal hypertensive dogs measured as HeartHeart Rate (HR) (beats/min) at 100 mg per kg dose after peroral administration on day 4 ((p<0.05); assay type: functional, Canis lupus familiaris, Heart; settings: route oral; how it was run: as §2
Rattus norvegicus [17] = test: The compound was tested for antihypertensive effect in spontaneously hypertensive rat (SHR), expressed as fall in blood pressure (BP) at 100 mg/kg dose given orally; assay type: functional; settings: route oral; how it was run: as §1

| Structure (SMILES) | BP (Rattus norvegicus [1]) | further results |
| --- | --- | --- |
| O=Cc1ccc(NCc2cccc(Cl)c2)cn1 | >20 mmHg | – |
| CC(Nc1ccc(C(=O)O)nc1)c1ccccc1 (centres undefined) | >80 mmHg | – |
| O=C(O)c1ccc(NCc2ccc(F)cc2)c[n+]1[O-] | >20 mmHg | – |
| NNC(=O)c1ccc(NCc2ccc(F)cc2)cn1 | >40 mmHg | – |
| Fc1ccc(CNc2ccc(C3N=NN=N3)nc2)cc1 | >60 mmHg | – |
| O=C(O)c1ccc(NCc2ccc(F)cc2)cn1 | > 60 mmHg | BP (Rattus norvegicus [2]): >60 mmHg; MBP (Canis familiaris [3]): -48; MBP (Canis familiaris [4]): -69; MBP (Canis familiaris [5]): -49; Maximum change in heart rate (Canis familiaris [6]): 37; MBP (Canis familiaris [7]): -41; HR (Canis familiaris [8]): 60; HR (Canis familiaris [9]): 41; HR (Canis familiaris [10]): 52 |
| O=C(O)c1ccc(NCCc2ccccc2)cn1 | >20 mmHg | – |
| O=C(O)c1ccc(NCc2ccc(C(F)(F)F)cc2)cn1 | >40 mmHg | – |
| O=C(O)c1ccc(NCc2ccccn2)cn1 | >20 mmHg | – |
| O=C(O)c1ccc(NCc2cccc(Oc3ccccc3)c2)cn1 | >20 mmHg | – |
| CC(C)(C)c1ccc(CNc2ccc(C(=O)O)nc2)cc1 | <20 mmHg | – |
| O/N=C/c1ccc(NCc2ccc(F)cc2)cn1 | <20 mmHg | – |
| O=C(O)c1ccc(NCC2CCCCC2)cn1 | – | BP (Rattus norvegicus [11]): >20 mmHg |
| CCC(=O)Nc1ccc(C(=O)O)nc1 | – | BP (Rattus norvegicus [12]): inactive |
| O=C(O)c1ccc(NCc2cccc(F)c2)cn1 | >60 mmHg | MBP (Canis familiaris [13]): -46; HR (Canis familiaris [14]): 78; MBP (Canis familiaris [4]): -30; MBP (Canis familiaris [5]): -56; Maximum change in heart rate (Canis familiaris [6]): 35; MBP (Canis familiaris [15]): -51; HR (Canis familiaris [16]): 44; HR (Canis familiaris [10]): 51 |
| O=C(O)c1ccc(NCc2cccc(C(F)(F)F)c2)cn1 | – | BP (Rattus norvegicus [17]): >60 mmHg |

| Structure (SMILES) | BP (Rattus norvegicus [1]) | further results |
| --- | --- | --- |
| CN(Cc1cccc(F)c1)c1ccc(C(=O)O)nc1 | >20 mmHg | – |
| Cc1nc(C(=O)O)ccc1NCc1cccc(Cl)c1 | >20 mmHg | – |
| O=C(O)c1ccc(NCc2ccc(Cl)c(Cl)c2)cn1 | <20 mmHg | – |
| Cc1cccc(CNc2ccc(C(=O)O)nc2)c1 | >20 mmHg | – |
| O=C(O)c1ccc(NS(=O)(=O)c2ccc(Cl)cc2)cn1 | – | BP (Rattus norvegicus [12]): inactive |
| NC(=O)c1ccc(CNc2ccc(C(=O)O)nc2)cc1 | <20 mmHg | – |
| OCc1ccc(NCc2ccc(F)cc2)cn1 | >80 mmHg | – |
| NC(=O)c1ccc(NCc2ccc(F)cc2)cn1 | >40 mmHg | – |
| CN(Cc1ccc(Cl)c(Cl)c1)c1ccc(C(=O)O)nc1 | >60 mmHg | – |
| O=C(O)c1ccc(NCc2ccncc2)cn1 | >20 mmHg | – |
| O=C(O)c1ccc(NCc2ccccc2F)cn1 | >40 mmHg | – |
| Cc1nc(C(=O)O)ccc1N(C)Cc1cccc(Cl)c1 | – | BP (Rattus norvegicus [17]): >20 mmHg |
| CN(Cc1cccc(Cl)c1)c1ccc(C(N)=O)nc1 | – | BP (Rattus norvegicus [2]): <20 mmHg |
| COc1cccc(CNc2ccc(C(=O)O)nc2)c1 | >20 mmHg | – |
| CN(Cc1cccc(Cl)c1)c1ccc(CO)nc1 | >40 mmHg | – |
| O=C(O)c1ccc(NCc2ccc(Cl)cc2)cn1 | – | BP (Rattus norvegicus [17]): >40 mmHg |

From ChEMBL document CHEMBL1121372, “Synthesis and antihypertensive activity of 5-amino-2-pyridinecarboxylic acid derivatives” (1980)
